Measurements reported in ChEMBL document CHEMBL1121573, “2-(Aminomethyl)phenols, a new class of saluretic agents. 1. Effects of nuclear substitution” (J Med Chem, 1980).

System: Canis familiaris
Test: Compound administered intravenously at a dose of 5 mg/kg was evaluated for salidiuretic activity measured as sodium ion excretion in Dog; Value ranges from 600-799
Type: ADME, organism-based, Canis lupus familiaris, Urine
Design: dose 5 mg/kg, route intravenous; unit not given beside the values
Settings: in vivo, iv
Outline: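 Conditioned female mongrel dogs, postabsorptive, water-loaded (500 mL po) 1 h before sodium pentobarbital anesthesia (30 mg/kg iv). Bladder catheter; creatinine 4 g sc; phosphate–mannitol buffer pH 7.4 infused (3.0 mL/min) throughout. […] Urine Na+ measured; response scored 0–6.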

Compound	Diuretic activity
CCC(C)(C)c1cc(Cl)c(O)c(CN)c1.Cl	600
CC(C)c1cc(I)c(O)c(CN)c1.Cl	600
Br.Cc1c(C)c(CN)c(O)c(Cl)c1Cl	600
COc1c(Cl)c(OC)c(CN)c(O)c1Br.Cl	600

System: not listed separately
Test: Compound administered orally at a dose of 5 mg/kg was evaluated for salidiuretic activity measured as sodium ion excretion in Rat
Type: organism-based
Design: dose 5 mg/kg
Settings: Urine
Outline: (§1)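 Female Charles-River rats (150–170 g), overnight on sugar diet with water ad libitum. Compound dissolved in DMF, diluted with water containing Tween 80 (final 4% DMF), given po in 5.0 mL; concurrent vehicle placebo. Three rats per metabolism cage; 0–5 h urine analysed for Na+, K+, Cl-. Values: mequiv × 100 per cage, geometric means of three cages per dose; scored 0–6 by Na+.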

Compound	Diuretic activity
CCC(C)(C)c1cc(Cl)c(O)c(CN)c1.Cl	0.5
CC(C)c1cc(I)c(O)c(CN)c1.Cl	2.6
Br.Cc1c(C)c(CN)c(O)c(Cl)c1Cl	2.6
COc1c(Cl)c(OC)c(CN)c(O)c1Br.Cl	2.6

System: Rattus norvegicus
Test: Evaluated for salidiuretic activity measured as sodium ion excretion in Rat, administered orally at a dose of 50 mg/kg
Type: functional, Urine
Design: unit not given beside the values
Settings: route oral
Outline: as §1

Compound	Diuretic activity
CCC(C)(C)c1cc(Cl)c(O)c(CN)c1.Cl	2.4
CC(C)c1cc(I)c(O)c(CN)c1.Cl	3.6
Br.Cc1c(C)c(CN)c(O)c(Cl)c1Cl	3.6
COc1c(Cl)c(OC)c(CN)c(O)c1Br.Cl	3.6

System: Rattus norvegicus
Test: Compound administered orally at a dose of 81 mg/kg was evaluated for salidiuretic activity measured as sodium ion excretion in Rat
Type: ADME, organism-based, Urine
Design: dose 81 mg/kg, route oral; unit not given beside the values
Settings: in vivo, po
Outline: as §1

Compound	Diuretic activity
CCC(C)(C)c1cc(Cl)c(O)c(CN)c1.Cl	2.9

System: Rattus norvegicus
Test: Compound administered orally at a dose of 1 mg/kg was evaluated for salidiuretic activity measured as sodium ion excretion in Rat
Settings: in vivo, po

Compound	Diuretic activity
CC(C)c1cc(I)c(O)c(CN)c1.Cl	0.7
Br.Cc1c(C)c(CN)c(O)c(Cl)c1Cl	0.7
COc1c(Cl)c(OC)c(CN)c(O)c1Br.Cl	0.7

System: not listed separately
Test: Evaluated for salidiuretic activity measured as sodium ion excretion in Rat, administered orally at a dose of 16.5 mg/kg
Type: organism-based
Design: dose 16.5 mg/kg
Settings: Urine
Outline: as §1

Compound	Diuretic activity
CCC(C)(C)c1cc(Cl)c(O)c(CN)c1.Cl	1.4
CC(C)c1cc(I)c(O)c(CN)c1.Cl	3.3
Br.Cc1c(C)c(CN)c(O)c(Cl)c1Cl	3.3
COc1c(Cl)c(OC)c(CN)c(O)c1Br.Cl	3.3
